From ChEMBL document CHEMBL1131008, “Substituted halogenated arylsulfonamides: a new class of sigma receptor binding tumor imaging agents” (J Med Chem, 1998)

biological target: Sigma 2 receptor; test: Inhibition of [3H]-DTG binding to sigma-2 receptor of rat liver membranes with 1 uM dextrallorphan; format: cell membranes, Membrane
Procedure, shortened: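 Rat liver membranes (150-200 µg protein) incubated with 5 nM [3H]DTG plus 1 µM dextrallorphan to mask sigma-1 sites, in 50 mM Tris-HCl pH 8.0, 120 min at 25 °C. […] Filtration assay. IC50 from curve fitting, converted to Ki via Cheng-Prusoff. Two or three experiments, each in duplicate.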

SMILES | Ki
CN(CCN1CCCCCC1)S(=O)(=O)c1ccc(Br)cc1 | 44.4 nM
O=S(=O)(NCCN1CCCCCC1)c1ccc(I)cc1 | 189 nM
O=S(=O)(NCCN1CCCCCC1)c1ccc(Br)cc1 | 198 nM
O=S(=O)(NCCN1CCCC1)c1ccc(I)cc1 | 1000 nM
O=S(=O)(NCCN1CCCCC1)c1ccc(Br)cc1 | 459 nM
O=S(=O)(NCCN1CCCC1)c1ccc(Br)cc1 | 1490 nM
CCN(CC)CCNS(=O)(=O)c1ccc(Br)cc1 | 2830 nM
CCN(CC)CCNS(=O)(=O)c1ccc(I)cc1 | 2390 nM
CN(CCN1CCCCCC1)S(=O)(=O)c1ccc(I)cc1 | 23.5 nM
O=S(=O)(NCCN1CCCCC1)c1ccc(I)cc1 | 206 nM
COc1ccc(S(=O)(=O)NCCN2CCCCC2)cc1I | 449 nM
COc1ccc(S(=O)(=O)N(C)CCN2CCCCCC2)cc1I | 337 nM
